Assay outcomes deposited in PubChem by several laboratories.
This is a sample that favours compounds with a hit; in the whole collection about 2% have one here.
UCH37 inh: blocks the human deubiquitinase UCH37; inhibition, % (no concentration beside the values); Q9Y5K5; purified proteasome/UCH37, Ub-AMC cleavage fluorescence; 0.33% of 330,000 active;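 active = mean inhibition over replicate wells above about 20%, limit read from the data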;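 also: 0% = compound-free wells with enzyme and 100% = wells lacking proteasome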
Target sequence (Q9Y5K5 whole entry, looked up): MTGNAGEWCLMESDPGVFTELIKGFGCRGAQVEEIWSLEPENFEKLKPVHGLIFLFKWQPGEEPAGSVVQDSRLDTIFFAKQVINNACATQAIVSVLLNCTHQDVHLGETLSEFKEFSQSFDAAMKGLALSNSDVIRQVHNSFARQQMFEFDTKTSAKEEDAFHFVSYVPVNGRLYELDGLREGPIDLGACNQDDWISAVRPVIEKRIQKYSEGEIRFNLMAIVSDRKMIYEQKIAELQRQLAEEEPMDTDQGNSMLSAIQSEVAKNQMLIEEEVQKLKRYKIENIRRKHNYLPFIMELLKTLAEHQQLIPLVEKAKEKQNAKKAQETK
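Material: Human UCH37 enzyme supplied as purified proteasome complex | Schedule: 30 min preincubation with enzyme, 25 min cleavage at room temperature | Detection: AMC fluorescence 355/460 nm | Measure: % inhibition of Ub-AMC cleavage fluorescence | Controls: Wells without proteasome as full block, compound-free enzyme plus substrate as uninhibited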
PP5 primary: PP5 (human) phosphatase inhibition; purified PP5c, OMFP substrate fluorescence; inhibition, % at 6.7 µM; 0.18% of 320,000 active; AID 1987;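 active = inhibition above the campaign's mean inhibition across all tested compounds plus 3 SD, cut at about 9.5% in these data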;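 also: 0% = DMSO only and 100% = 100 µM cantharidin control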
GSTO1 inh: counter-screen for RBBP9 inhibitors: inhibitors of human GSTO1; P78417; inhibition, % at 5.96 µM; recombinant GSTO1, activity-based probe fluorescence polarization; 1.1% of 300,000 active;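 active = inhibition above the campaign mean inhibition plus 3 SD, cut at about 35% in these data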;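 also: 0% = GSTO1-1 with DMSO and 100% = wells lacking GSTO1-1 enzyme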
Target sequence (P78417 whole entry, looked up): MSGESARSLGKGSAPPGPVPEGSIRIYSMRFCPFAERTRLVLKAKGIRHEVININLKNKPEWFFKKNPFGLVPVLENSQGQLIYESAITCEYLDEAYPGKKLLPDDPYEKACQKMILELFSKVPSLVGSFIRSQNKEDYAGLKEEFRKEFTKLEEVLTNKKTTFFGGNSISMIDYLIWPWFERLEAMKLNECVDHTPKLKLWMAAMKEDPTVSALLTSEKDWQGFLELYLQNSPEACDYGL
PAD4 inh: blocks human protein arginine deiminase 4. Q9UM07. recombinant PAD4, RCA probe fluorescence polarization. inhibition, % at 6.36 µM. 0.41% of 330,000 active;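 active = percent inhibition above a cutoff equal to the mean of all tested compounds plus 3 SD, cut at about 15% in these data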;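 also: 0% = PAD4 with RCA probe and DMSO and 100% = probe without PAD4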
Apaf-1 inh: blocks human Apaf-1 apoptosome activity. O14727. AID 489030. 0.71% of 330,000 active. inhibition, % at 20 µM. reconstituted apoptosome caspase-3 activity, DEVD-Rh110 fluorescence; active = inhibition of at least 40% at 20 µM;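 also: plate controls were DMSO wells for no effect and DEVD-CHO caspase inhibitor wells for full effect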
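Material: reconstituted apoptosome with Apaf-1, cytochrome c, caspase-9, procaspase-3, dATP. Technique: Rh110 fluorescence intensity. Buffer or medium: pH 7.5 Hepes buffer with CHAPS, BSA, DTT. Times: 30 min plus 50 min, RT.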
Fh CTSL1 inh: counter-screen for PFM18AAP inhibitors: inhibitors of F. hepatica cathepsin L1; recombinant F. hepatica cathepsin L1, Z-Leu-Arg-MCA fluorescence; inhibition, % at 5.96 µM; 0.49% of 300,000 active;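 active = inhibition above the mean of all tested compounds plus 3 SD, set per screening campaign, cut at about 17% in these data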;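 also: 0% = plate median of test compound wells and 100% = 1 µM Z-Phe-Ala-diazomethylketone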
PAD4 FP conf: PAD4 (human) inhibition, confirmed. recombinant PAD4, RCA probe fluorescence polarization. 28% of 1,200 active. shares compounds with PAD4 inh. inhibition, % at 6.36 µM;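 active = mean inhibition across replicates above the hit cutoff set by the earlier primary screen, cut at about 15% in these data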;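 also: inhibitors block active-site labeling by the probe so polarization falls; 0% = PAD4 with probe and DMSO and 100% = probe without PAD4 enzyme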
Numbers without * were called inactive; i = inactive; x = no result given.

SMILES | UCH37 inh | PP5 primary | GSTO1 inh | PAD4 inh | Apaf-1 inh | Fh CTSL1 inh | PAD4 FP conf
Cc1cccc(/C=C2/Sc3ccc(C(=O)NCCN4CCCC4)cc3NC2=O)c1 | 7 | 4 | -41 | -5 | 33 | 3 | x
Cc1ccc(OCCCNC2CCCC2)cc1 | 0 | 2 | 4 | 17* | 5 | 0 | 5
CSc1nncc(C(C)=NNc2ccccc2C)n1 | 8 | x | x | x | x | x | x
O=C(O)c1cccc(-n2sc3ccccc3c2=O)c1 | -1 | -1 | x | 56* | 8 | x | 46*
Cc1nnc(N/N=C/c2ccc(-c3ccccc3F)o2)n1N | x | 2 | 30 | 25* | 10 | 5 | 2
Cc1ccc(C2=NN=C(NC(=O)CSc3nnc4c5ccccc5n(C)c4n3)SC2)cc1 | 2 | 1 | 0 | 23* | 39 | 10 | 37*
COc1cccc(NC(=S)NCc2ccc3c(c2)cc(C)n3C)c1 | 4 | x | x | x | x | x | x
O=c1cc(-c2ccc(Cl)c(Cl)c2)[nH][nH]1 | -3 | 2 | 19 | 51* | 26 | -1 | -5
COc1ccc(CCN2C(=O)CC(Nc3ccc(N4CCOCC4)cc3)C2=O)cc1OC (configuration not stated) | 3 | 1 | 4 | 20* | 6 | 0 | 19*
COc1ccc(NS(=O)(=O)c2ccc(O)c(C(=O)OCC(=O)NC(C)C3CC4CCC3C4)c2)cc1 (configuration not stated) | 2 | -1 | -15 | -2 | 10 | 1 | x
CC(=O)Nc1ccc(S(=O)(=O)NCCSc2ccccn2)cc1 | -2 | 0 | 1 | 4 | 1 | -5 | x
CC(=NNC(=O)c1ccc2c(c1)OCO2)c1ccc(C(=O)O)s1 | 14 | x | x | x | x | x | x
COC(=O)Cc1cc(=O)[nH]c(N=C(N)Nc2ccccc2C)n1 | 7 | x | x | x | x | x | x
COc1ccc(C=NNc2nc3ccccc3c(=O)[nH]2)cc1 | 6 | x | x | x | x | x | x
Cc1ccc(S(=O)(=O)N=C(CN2CCOCC2)N2CCOCC2)cc1 | 5 | x | x | x | x | x | x
C=CCNC(=O)C(=O)NCC1CCCN1S(=O)(=O)c1cccs1 (configuration not stated) | 2 | 0 | 5 | 27* | 5 | -2 | 10
CC(=NNc1cc(N2CCOCC2)nc(C)n1)c1ccc(F)cc1 | 5 | x | x | x | x | x | x
CCN(c1ccc(NC(=O)COC(=O)c2cc3ccccc3oc2=O)cc1)C(C)C | -2 | 4 | 2 | -1 | 10 | -1 | x
Cn1ncc2nc[nH]c(=O)c21 | 1 | 3 | 4 | 19* | -2 | 0 | 6
Cc1cc(=O)oc2c(CN3CCC(C)CC3)c(O)c(Cl)cc12 | i | 3 | 19 | 33* | -2 | 6 | 21*
Cc1ccc(CS(=O)(=O)c2ncc(Cl)c(C(=O)Nc3nnc(C(C)C)s3)n2)cc1 | x | 3 | -8 | 95* | 2 | 1 | 2
O=C(O)CCC(=O)c1ccc(-c2ccccc2)cc1 | -5 | -1 | -1 | 172* | 12 | 2 | 16*
CCN1C(=O)[C@@H]2C(C(=O)c3cnccn3)=NN[C@@H]2C1=O | 9 | 5 | 5 | 20* | 9 | 0 | -7
O=C(c1cnn2ccccc12)N1CCN(C2CCCCC2)CC1 | 1 | 1 | -1 | -3 | -1 | 0 | x
Cc1ccc(S(=O)(=O)N(CC(O)CN2CCOCC2)c2cc(Cl)ccc2Cl)cc1 (configuration not stated) | -5 | 1 | 6 | -8 | -11 | 1 | x
SMILES | UCH37 inh | PP5 primary | GSTO1 inh | PAD4 inh | Apaf-1 inh | Fh CTSL1 inh | PAD4 FP conf
CC1CN(c2ccc(NC(=S)Nc3ccc(N4CC(C)OC(C)C4)cc3)cc2)CC(C)O1 (configuration not stated) | 5 | 1 | 12 | 20* | -6 | -3 | 7
COc1ccc(-c2cc(=O)[nH]c(=O)[nH]2)cc1 | 3 | 1 | -11 | -4 | -8 | 1 | x
Cc1cc(Cl)ccc1OCC(=O)OCC(=O)c1c(N)n(C)c(=O)n(C)c1=O | 2 | 2 | x | 27* | -1 | x | 6
COc1cccc(C2=CC(c3ccc(OC)c(OC)c3)NC(=S)N2)c1 (configuration not stated) | -49 | -1 | -6 | 30* | -8 | 4 | 56*
O=C(CN1c2cccc3cccc(c23)S1(=O)=O)Nc1ccc(S(=O)(=O)N2CCOCC2)cc1 | -3 | 3 | -1 | 17* | -11 | 8 | 32*
COc1ccc(OCCSc2ccc(S(=O)(=O)N3CCCC3)cn2)cc1 | 0 | 1 | x | -8 | 15 | x | x
CC(C)c1ccc(/C=N/n2nnnc2Nc2ccccc2)cc1 | x | -1 | 2 | 15* | -9 | -1 | 6
Cc1cc([N+](=O)[O-])nn1CC(=O)NN=Cc1ccccc1F | 1 | x | x | x | x | x | x
Cc1ccc2c(c1)sc(C)[n+]2CCCS(=O)(=O)[O-] | 0 | -6 | -10 | 18* | 5 | -8 | 11
O=C(NN=Cc1cc(Br)ccc1OC(=O)c1ccc(Br)cc1)c1ccncc1 | 4 | x | x | x | x | x | x
COc1cc2c(C#N)c(N3CCOCC3)nc(N)c2c(N)n1 | -113 | 2 | 7 | 18* | 5 | 1 | 1
N#CCCN(C(=O)Cn1nc(C(=O)O)c2ccccc2c1=O)c1ccccc1 | 4 | -1 | 5 | 103* | 9 | -2 | 0
NC(=Nc1ccc(N)cc1)C(N)=Nc1ccc(N)cc1 | x | 1 | 13 | 46* | 3 | -1 | -4
O=C(NN=Cc1c(O)ccc2ccccc12)c1ccc(Cn2cccn2)o1 | -92 | x | x | x | x | x | x
Cc1ccc(NC(=O)c2ccc3c(c2)OCCO3)nc1 | 4 | -1 | -3 | 16* | 4 | 5 | 12
C[C@@H]1CN(S(=O)(=O)C(C)(C)C)[C@@H](CCO)/C1=C\c1ccccc1 | 4 | x | x | x | x | x | x
Cc1ccc(-c2csc3nc(SCC(=O)N(C)C)n(Cc4ccccc4)c(=O)c23)cc1 | 1 | 3 | -2 | 6 | 16 | -1 | x
COc1cc(NC2c3ccccc3C(=O)N2Cc2ccccc2Cl)cc(OC)c1 (configuration not stated) | 2 | 3 | 2 | 58* | 8 | -3 | 16*
CC(=NNC(=O)CC(C)C)c1c(C(F)(F)F)[nH]n(-c2nc3ccccc3s2)c1=O | 4 | x | x | x | x | x | x
CC(C)(C)c1ccc(Cn2nnc3c(=O)[nH]c(C4CCN(C(=O)Cc5cccs5)CC4)nc32)cc1 | 1 | 5 | 9 | 37* | 37 | 2 | -6
N#CCC(=O)NN=Cc1cc(-c2ccccc2)n(-c2ccc(Cl)cc2)c1-c1ccccc1 | -19 | x | x | x | x | x | x
COc1ccc(NC(=O)C(c2cc3c(cc2[N+](=O)[O-])OCO3)N(C)C)cc1 (configuration not stated) | 2 | 0 | 7 | 31* | 3 | 1 | 5
CC(C)Cn1c(N)c(C(=O)COC(=O)Cc2cccs2)c(=O)n(C)c1=O | 2 | -1 | 0 | 46* | 1 | 2 | 2
COC(=O)c1cc2c(-c3ccccc3)c(C)c3ccccn3c-2c1C(=O)OC | -1 | 2 | 8 | -3 | 22 | 3 | x
Cn1cnnc1SCc1ccccc1 | -5 | 2 | 3 | 1 | -4 | -2 | x
